Source: the M2OR odorant receptor database
Substitutions are numbered along the chain they refer to.

What was measured:
Details in all cases: stereoisomer not certain
OR2A1 T73A R74C S168C = test system: T1, OR2A1 T73A R74C S168C
T1 sequence (whole entry): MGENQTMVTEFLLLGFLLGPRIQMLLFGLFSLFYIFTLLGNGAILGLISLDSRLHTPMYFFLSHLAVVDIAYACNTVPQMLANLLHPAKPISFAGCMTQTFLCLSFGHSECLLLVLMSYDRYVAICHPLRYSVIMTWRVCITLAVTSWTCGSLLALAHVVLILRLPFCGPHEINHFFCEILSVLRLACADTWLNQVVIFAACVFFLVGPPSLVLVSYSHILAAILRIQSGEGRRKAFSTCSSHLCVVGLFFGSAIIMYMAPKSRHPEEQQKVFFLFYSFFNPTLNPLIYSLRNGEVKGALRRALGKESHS
Summary of the method: (§1)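 Whether a receptor–molecule pair is responsive (active) rests on the original authors' judgment that its measured signal was statistically different from baseline. Pairs without that judgment are non-responsive (inactive). Sources used varied assay methods, commonly transient luciferase assays in mammalian cell lines.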

OR2A12 (Homo sapiens) = molecular target: T2, OR2A12 (Homo sapiens) (UniProt Q8NGT7)
T2 sequence (whole entry): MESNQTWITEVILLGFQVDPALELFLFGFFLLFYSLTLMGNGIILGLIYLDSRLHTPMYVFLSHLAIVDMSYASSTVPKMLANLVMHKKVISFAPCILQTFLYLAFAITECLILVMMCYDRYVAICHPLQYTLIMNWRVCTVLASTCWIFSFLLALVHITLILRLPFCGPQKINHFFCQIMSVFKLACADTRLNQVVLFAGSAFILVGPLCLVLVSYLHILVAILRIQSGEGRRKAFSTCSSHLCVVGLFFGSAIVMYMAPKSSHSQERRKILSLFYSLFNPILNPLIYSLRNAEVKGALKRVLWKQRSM
Summary of the method: as §1

OR2A14 (Homo sapiens) = molecular target: T3, OR2A14 (Homo sapiens) (UniProt Q96R47)
T3 sequence (whole entry): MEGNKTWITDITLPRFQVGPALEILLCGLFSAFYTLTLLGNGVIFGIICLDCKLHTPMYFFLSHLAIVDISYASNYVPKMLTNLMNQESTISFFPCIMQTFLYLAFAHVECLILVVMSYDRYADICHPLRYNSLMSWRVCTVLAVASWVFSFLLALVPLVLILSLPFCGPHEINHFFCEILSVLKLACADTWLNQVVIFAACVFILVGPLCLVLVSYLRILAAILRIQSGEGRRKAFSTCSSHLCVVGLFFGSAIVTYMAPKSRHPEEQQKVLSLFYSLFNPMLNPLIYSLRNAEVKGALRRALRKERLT
Summary of the method: as §1

OR2A2 (Homo sapiens) = molecular target: T4, OR2A2 (Homo sapiens) (UniProt Q6IF42)
T4 sequence (whole entry): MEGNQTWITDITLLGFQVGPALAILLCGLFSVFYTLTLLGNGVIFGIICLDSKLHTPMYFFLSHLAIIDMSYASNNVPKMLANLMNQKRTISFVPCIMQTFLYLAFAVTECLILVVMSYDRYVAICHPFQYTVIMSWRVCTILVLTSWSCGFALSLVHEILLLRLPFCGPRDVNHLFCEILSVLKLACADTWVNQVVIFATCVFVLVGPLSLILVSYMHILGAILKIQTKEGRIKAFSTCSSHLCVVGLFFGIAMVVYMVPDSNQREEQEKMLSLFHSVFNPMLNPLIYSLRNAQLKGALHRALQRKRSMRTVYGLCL
Summary of the method: as §1

OR2A25 (Homo sapiens) = molecular target: T5, OR2A25 (Homo sapiens) (UniProt A4D2G3)
T5 sequence (whole entry): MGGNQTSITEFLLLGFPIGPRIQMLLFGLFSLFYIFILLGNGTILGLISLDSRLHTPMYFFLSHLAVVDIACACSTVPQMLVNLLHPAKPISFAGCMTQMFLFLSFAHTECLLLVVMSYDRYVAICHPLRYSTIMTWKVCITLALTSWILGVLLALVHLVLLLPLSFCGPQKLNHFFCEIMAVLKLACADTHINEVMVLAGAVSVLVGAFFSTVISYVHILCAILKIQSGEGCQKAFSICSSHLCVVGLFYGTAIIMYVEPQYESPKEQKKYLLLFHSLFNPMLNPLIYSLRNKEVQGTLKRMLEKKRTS
Summary of the method: as §1

OR2A2 = test system: T6, OR2A2
T6 sequence (whole entry): T4 sequence (whole entry) with F280L
Summary of the method: as §1

OR2A4 (Homo sapiens) = molecular target: T7, OR2A4 (Homo sapiens) (UniProt O95047)
T7 sequence (whole entry): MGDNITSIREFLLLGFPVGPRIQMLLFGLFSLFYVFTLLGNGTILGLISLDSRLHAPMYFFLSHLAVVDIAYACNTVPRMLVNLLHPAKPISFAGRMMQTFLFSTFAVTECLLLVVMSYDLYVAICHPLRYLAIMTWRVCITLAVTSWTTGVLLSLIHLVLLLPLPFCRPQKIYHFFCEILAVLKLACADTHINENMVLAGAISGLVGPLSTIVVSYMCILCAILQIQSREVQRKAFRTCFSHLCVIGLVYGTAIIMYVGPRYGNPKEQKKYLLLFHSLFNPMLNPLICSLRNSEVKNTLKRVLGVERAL
Summary of the method: as §1

OR2A5 (Homo sapiens) = molecular target: T8, OR2A5 (Homo sapiens) (UniProt Q96R48)
T8 sequence (whole entry): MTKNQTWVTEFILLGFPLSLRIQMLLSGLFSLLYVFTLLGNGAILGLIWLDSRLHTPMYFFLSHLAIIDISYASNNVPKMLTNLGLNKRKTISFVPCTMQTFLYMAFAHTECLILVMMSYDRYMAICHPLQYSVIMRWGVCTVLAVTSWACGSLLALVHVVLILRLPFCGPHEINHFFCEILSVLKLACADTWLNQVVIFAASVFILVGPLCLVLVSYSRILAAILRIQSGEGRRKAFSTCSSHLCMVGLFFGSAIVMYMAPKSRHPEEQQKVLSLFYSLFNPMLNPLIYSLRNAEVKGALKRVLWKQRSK
Summary of the method: as §1

OR2A5 I126V A202S A255T = test system: T9, OR2A5 I126V A202S A255T
T9 sequence (whole entry): T8 sequence (whole entry) with I126V, A202S, A255T
Summary of the method: as §1

OR2A7 (Homo sapiens) = molecular target: T10, OR2A7 (Homo sapiens) (UniProt Q96R45)
T10 sequence (whole entry): T7 sequence (whole entry) with R9T, R238C, V250F
Summary of the method: as §1

OR2A7 = test system: T11, OR2A7
T11 sequence (whole entry): T7 sequence (whole entry) with R238C, V250F
Summary of the method: as §1

OR2AE1 (Homo sapiens) = molecular target: T12, OR2AE1 (Homo sapiens) (UniProt Q8NHA4)
T12 sequence (whole entry): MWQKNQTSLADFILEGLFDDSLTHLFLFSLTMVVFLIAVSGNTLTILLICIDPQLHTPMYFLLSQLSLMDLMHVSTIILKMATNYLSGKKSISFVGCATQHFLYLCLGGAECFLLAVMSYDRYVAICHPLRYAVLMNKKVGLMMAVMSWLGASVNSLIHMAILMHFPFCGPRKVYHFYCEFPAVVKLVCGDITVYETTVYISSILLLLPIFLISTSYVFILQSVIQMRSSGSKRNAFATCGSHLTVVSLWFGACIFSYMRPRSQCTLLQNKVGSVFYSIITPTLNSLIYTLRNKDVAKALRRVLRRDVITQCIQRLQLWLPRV
Summary of the method: as §1

OR2AG1 (Homo sapiens) = molecular target: T13, OR2AG1 (Homo sapiens) (UniProt Q9H205)
T13 sequence (whole entry): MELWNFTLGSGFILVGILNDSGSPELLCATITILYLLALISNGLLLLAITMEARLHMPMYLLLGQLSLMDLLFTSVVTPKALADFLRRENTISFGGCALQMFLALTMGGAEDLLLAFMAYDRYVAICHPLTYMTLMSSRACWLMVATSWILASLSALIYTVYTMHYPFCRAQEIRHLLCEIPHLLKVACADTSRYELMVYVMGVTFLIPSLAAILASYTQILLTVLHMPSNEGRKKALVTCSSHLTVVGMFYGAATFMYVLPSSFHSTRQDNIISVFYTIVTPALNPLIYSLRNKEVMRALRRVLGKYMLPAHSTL
Summary of the method: as §1

OR2AG2 (Homo sapiens) = molecular target: T14, OR2AG2 (Homo sapiens) (UniProt A6NM03)
T14 sequence (whole entry): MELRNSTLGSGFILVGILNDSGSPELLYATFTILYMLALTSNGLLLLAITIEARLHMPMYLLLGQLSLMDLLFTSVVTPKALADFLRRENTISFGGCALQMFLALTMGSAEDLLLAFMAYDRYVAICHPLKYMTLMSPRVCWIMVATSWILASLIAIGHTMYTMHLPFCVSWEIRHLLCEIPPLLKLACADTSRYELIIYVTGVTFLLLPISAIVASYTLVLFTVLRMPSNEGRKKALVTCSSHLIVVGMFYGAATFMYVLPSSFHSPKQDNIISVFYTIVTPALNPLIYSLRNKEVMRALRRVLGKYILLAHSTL
Summary of the method: as §1

OR2AK2 (Homo sapiens) = molecular target: T15, OR2AK2 (Homo sapiens) (UniProt Q8NG84)
T15 sequence (whole entry): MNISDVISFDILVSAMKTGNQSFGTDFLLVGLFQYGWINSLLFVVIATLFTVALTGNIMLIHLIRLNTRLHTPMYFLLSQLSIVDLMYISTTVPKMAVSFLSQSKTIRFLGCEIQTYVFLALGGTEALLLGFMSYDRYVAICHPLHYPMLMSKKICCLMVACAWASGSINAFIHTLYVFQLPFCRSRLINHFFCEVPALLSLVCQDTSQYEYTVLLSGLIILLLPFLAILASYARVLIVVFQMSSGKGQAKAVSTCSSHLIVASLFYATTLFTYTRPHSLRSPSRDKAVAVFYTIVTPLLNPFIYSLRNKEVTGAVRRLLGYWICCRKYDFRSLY
Summary of the method: as §1

OR2AP1 (Homo sapiens) = molecular target: T16, OR2AP1 (Homo sapiens) (UniProt Q8NGE2)
T16 sequence (whole entry): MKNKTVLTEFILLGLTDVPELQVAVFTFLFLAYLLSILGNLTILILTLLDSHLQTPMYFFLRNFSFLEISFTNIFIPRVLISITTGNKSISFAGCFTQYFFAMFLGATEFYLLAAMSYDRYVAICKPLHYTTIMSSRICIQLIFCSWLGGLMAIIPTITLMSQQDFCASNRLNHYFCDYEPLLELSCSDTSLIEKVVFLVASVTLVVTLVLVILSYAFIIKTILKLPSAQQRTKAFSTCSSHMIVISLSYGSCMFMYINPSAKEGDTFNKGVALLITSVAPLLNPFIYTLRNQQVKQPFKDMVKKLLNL
Summary of the method: as §1

OR2AT4 (Homo sapiens) = molecular target: T17, OR2AT4 (Homo sapiens) (UniProt A6NND4)
T17 sequence (whole entry): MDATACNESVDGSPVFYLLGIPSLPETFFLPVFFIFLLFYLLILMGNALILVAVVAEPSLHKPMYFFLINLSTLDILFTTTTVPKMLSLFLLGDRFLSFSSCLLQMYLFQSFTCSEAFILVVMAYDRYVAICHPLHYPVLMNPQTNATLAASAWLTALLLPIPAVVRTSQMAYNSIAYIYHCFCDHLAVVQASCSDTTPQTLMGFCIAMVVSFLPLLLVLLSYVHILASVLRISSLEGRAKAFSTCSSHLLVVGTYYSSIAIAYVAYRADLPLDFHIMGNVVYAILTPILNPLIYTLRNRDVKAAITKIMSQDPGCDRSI
Summary of the method: as §1

OR2B11 (Homo sapiens) = molecular target: T18, OR2B11 (Homo sapiens) (UniProt Q5JQS5)
T18 sequence (whole entry): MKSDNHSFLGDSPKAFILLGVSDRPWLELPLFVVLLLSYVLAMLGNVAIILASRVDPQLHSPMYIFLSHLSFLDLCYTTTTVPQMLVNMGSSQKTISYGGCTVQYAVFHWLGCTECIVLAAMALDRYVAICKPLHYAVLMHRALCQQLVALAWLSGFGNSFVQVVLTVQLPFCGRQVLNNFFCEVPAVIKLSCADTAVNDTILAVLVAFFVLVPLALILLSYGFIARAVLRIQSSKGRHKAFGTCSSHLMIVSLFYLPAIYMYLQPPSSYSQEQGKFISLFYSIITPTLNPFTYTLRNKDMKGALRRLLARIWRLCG
Summary of the method: as §1

OR2B2 (Homo sapiens) = molecular target: T19, OR2B2 (Homo sapiens) (UniProt Q9GZK3)
T19 sequence (whole entry): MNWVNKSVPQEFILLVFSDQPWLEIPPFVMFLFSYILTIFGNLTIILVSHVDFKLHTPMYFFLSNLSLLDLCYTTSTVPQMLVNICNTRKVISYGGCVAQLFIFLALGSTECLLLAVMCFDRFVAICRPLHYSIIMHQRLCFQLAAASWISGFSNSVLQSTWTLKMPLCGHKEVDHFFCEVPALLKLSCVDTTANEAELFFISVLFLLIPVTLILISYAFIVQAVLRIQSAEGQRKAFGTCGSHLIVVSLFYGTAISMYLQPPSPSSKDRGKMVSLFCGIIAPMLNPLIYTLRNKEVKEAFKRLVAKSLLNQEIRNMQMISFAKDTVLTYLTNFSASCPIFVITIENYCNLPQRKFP
Summary of the method: as §1

OR2AJ1 (Homo sapiens) = molecular target: T20, OR2AJ1 (Homo sapiens) (UniProt Q8NGZ0)
T20 sequence (whole entry): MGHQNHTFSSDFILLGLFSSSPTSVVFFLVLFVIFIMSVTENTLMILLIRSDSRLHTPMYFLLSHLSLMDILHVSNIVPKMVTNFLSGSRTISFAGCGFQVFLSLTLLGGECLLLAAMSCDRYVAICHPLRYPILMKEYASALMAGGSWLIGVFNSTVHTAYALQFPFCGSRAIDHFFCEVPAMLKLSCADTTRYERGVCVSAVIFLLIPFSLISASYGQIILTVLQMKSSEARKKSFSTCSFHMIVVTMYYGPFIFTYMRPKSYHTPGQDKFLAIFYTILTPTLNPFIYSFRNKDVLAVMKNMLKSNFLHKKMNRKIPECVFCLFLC
Summary of the method: as §1

Measured: odorant receptor agonist call

CC1=C(O)C(=O)C(C)O1 (configuration not stated)
not listed: OR2AJ1 (Homo sapiens)
inactive: all other assays above

CC1CCCCCCCCCCCCC(=O)C1 (configuration not stated)
not listed: OR2A1 T73A R74C S168C | OR2A2 | OR2A5 I126V A202S A255T | OR2A7
inactive: all other assays above

C=C1CCC2CC1C2(C)C (configuration not stated)
active: OR2A7 (Homo sapiens)

CC(C)=CCCC(C)=CCO
inactive: OR2A7 (Homo sapiens)
